Data reported in ChEMBL document CHEMBL2375316, “Neocosmospora sp.-derived resorcylic acid lactones with in vitro binding affinity for human opioid and cannabinoid receptors” (J Nat Prod, 2013).

Assays:
[1] = biological target: Cannabinoid receptor 2 (Homo sapiens) (UniProt P34972); assay: Displacement of [3H]-CP55940 from human recombinant CB2 receptor transfected in HEK293 cells at 10 uM after 90 mins relative to control; format: cell-based
[2] = biological target: Cannabinoid receptor 1 (Homo sapiens) (UniProt P21554); assay: Displacement of [3H]-CP55940 from human recombinant CB1 receptor transfected in HEK293 cells at 10 uM after 90 mins relative to control; format: cell-based
Chain of Cannabinoid receptor 1 (Homo sapiens) (P21554 whole entry): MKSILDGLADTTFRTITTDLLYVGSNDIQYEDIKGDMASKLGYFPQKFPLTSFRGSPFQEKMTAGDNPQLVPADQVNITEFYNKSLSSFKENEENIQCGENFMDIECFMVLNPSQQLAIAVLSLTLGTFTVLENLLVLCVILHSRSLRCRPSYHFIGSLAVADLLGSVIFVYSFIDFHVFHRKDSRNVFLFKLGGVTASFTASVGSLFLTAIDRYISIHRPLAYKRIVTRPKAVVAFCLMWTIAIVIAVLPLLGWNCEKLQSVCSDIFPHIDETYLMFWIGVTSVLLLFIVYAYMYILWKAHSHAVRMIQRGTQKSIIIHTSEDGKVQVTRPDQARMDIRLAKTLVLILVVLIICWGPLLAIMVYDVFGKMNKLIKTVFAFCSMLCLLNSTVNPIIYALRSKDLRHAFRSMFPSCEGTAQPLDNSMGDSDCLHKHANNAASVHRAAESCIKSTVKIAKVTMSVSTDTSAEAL

[3] = biological target: Mu-type opioid receptor (Homo sapiens) (UniProt P35372); conditions: CHO-K1, at 10 µM
Chain of Mu-type opioid receptor (Homo sapiens) (P35372 whole entry): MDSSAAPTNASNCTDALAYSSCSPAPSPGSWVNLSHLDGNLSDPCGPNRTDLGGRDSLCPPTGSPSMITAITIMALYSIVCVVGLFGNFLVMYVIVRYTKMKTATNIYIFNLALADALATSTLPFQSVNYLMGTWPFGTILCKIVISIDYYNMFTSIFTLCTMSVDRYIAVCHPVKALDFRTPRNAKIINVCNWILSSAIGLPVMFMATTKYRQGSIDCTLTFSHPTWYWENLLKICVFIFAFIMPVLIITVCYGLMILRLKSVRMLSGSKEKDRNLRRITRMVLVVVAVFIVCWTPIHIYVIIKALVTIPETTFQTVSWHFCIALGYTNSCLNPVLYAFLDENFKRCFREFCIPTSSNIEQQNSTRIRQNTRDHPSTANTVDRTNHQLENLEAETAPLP

[4] = biological target: T1, Delta-type opioid receptor (Homo sapiens, UniProt P41143); assay: Displacement of [3H]-enkephalin from human delta opioid receptor transfected in CHOK1 cells at 10 uM after 60 mins relative to control; format: cell-based; conditions: CHO-K1
T1 sequence (P41143 whole entry): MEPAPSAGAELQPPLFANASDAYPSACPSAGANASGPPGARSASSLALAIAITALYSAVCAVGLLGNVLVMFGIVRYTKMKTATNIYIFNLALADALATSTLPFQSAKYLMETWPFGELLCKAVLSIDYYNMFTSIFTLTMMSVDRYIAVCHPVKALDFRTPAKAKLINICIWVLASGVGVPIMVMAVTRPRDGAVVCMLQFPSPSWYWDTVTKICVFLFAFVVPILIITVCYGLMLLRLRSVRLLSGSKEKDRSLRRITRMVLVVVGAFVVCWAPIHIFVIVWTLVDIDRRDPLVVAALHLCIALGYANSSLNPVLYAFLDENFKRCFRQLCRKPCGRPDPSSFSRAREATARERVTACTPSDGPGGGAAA

[5] = biological target: Kappa-type opioid receptor (Homo sapiens) (UniProt P41145); conditions: CHO-K1, at 10 µM
Chain of Kappa-type opioid receptor (Homo sapiens) (P41145 whole entry): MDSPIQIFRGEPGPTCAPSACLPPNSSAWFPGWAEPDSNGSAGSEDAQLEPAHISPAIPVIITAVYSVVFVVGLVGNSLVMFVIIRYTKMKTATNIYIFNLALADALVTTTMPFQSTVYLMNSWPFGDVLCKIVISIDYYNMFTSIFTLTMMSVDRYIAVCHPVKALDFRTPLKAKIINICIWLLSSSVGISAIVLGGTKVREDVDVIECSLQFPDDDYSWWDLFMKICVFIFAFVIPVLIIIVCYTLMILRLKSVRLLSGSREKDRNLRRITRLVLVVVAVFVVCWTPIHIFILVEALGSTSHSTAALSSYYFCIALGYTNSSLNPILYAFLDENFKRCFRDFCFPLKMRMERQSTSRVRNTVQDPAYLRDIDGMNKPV

[6] = biological target: T1, Delta-type opioid receptor; assay: Agonist activity at human delta opioid receptor transfected in CHOK1 cells after 60 mins by [35S]GTPgammaS binding assay
[7] = biological target: T1, Delta-type opioid receptor; assay: Displacement of [3H]-enkephalin from human delta opioid receptor transfected in CHOK1 cells after 60 mins; format: cell-based, CHO-K1
[8] = biological target: T1, Delta-type opioid receptor; assay: Agonist activity at human delta opioid receptor transfected in CHOK1 cells after 60 mins by [35S]GTPgammaS binding assay relative to control; format: functional, cell-based; conditions: CHO-K1
How it was run: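 [35S]GTPγS functional assay on membranes from CHO-K1 cells stably expressing δ-opioid receptor; diluted compound incubated with membrane at predetermined protein level plus 0.05 nM [35S]GTPγS, 60 min at room temperature. Terminated by vacuum filtration through GF/C filters, 10 washes 50 mM Tris-HCl pH 7.4, scintillation counting. Basal binding defined as binding with GTPγS buffers.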

Chain of Cannabinoid receptor 2 (Homo sapiens) (P34972 whole entry): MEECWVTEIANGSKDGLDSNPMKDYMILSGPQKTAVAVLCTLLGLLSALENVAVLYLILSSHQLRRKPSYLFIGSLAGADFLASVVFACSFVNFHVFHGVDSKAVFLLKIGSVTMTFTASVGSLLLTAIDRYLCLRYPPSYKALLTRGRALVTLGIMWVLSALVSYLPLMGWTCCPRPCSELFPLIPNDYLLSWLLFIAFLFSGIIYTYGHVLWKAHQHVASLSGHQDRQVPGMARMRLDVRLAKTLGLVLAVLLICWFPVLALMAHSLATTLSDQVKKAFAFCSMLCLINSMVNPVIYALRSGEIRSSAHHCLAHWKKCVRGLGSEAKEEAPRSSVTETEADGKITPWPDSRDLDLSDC

Compound | inhibition [1] | inhibition [2] | inhibition [3] | inhibition [4] | inhibition [5] | EC50 [6] | IC50 [7] | Ki [7] | Emax [8]
C[C@@H]1C[C@H]2O[C@@H]2/C=C\C=C\C(=O)Cc2c(Cl)c(O)cc(O)c2C(=O)O1 | 13% | 30.7% | 84.9% | – | – | – | – | – | –
CCCCCCC(C)(C)c1ccc([C@@H]2C[C@H](O)CC[C@H]2CCCO)c(O)c1 | 90.3% | 88.8% | – | – | – | – | – | – | –
C[C@@H]1C/C=C/CCCCC(=O)Cc2cc(O)cc(O)c2C(=O)O1 | – | – | 8.7% | 45.7% | 24.7% | – | – | – | –
C[C@@H]1CCCC(=O)CCCC(=O)Cc2cc(O)cc(O)c2C(=O)O1 | 27.7% | 47.4% | 41.3% | – | 8.1% | – | – | – | –
COc1cc(O)c2c(c1)CC(=O)CCCC(=O)CCC[C@@H](C)OC2=O | 46.3% | – | 24% | 54.9% | 32.7% | 0.239 µM | 14.6 µM | 7.31 µM | 2400%
COc1cc(O)c2c(c1)CC(=O)CCCC/C=C/C[C@@H](C)OC2=O | 44.5% | – | 22.4% | 44.7% | 11.4% | – | – | – | –
